Assay results reported in article PMC4814157 (ACS chemical biology, 2011).
Changes are numbered by the printed parent chain. Entries after “also recorded” stand apart in the source; their conditions may differ. Blank lines part the entries; values can stand above or below the compound they belong to.

How the values were obtained:
[1] = target: T1, Scp1 (Homo sapiens, UniProt Q9GZU7); experiment: Concentration-response assay of rabeprazole analogues on Scp1; assay type: biochemical
T1 sequence (Q9GZU7 77-256): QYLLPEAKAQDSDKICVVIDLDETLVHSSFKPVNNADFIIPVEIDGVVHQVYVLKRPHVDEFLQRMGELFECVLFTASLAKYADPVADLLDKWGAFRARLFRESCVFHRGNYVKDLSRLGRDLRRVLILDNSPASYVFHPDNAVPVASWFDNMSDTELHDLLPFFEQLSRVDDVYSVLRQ

[2] = target: T1, Scp1; experiment: pNPP assay of Scp1 phosphatase activity; assay type: biochemical
[3] = target: T1, Scp1; experiment: Malachite green assay with CTD-derived phosphorylated peptide; assay type: biochemical
How it was run: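 Human Scp1 (residues 77–256, E. coli BL21(DE3)-expressed, Ni-NTA purified), 5 ng, acting on a 17-mer Ser5-phosphorylated CTD peptide. Reaction ran 3 min at 37 °C, was quenched with malachite green reagent, and read at 620 nm. IC50 used substrate near Km with 0–100 µM inhibitor. Km came from peptide at 0.01–0.4 mM; Ki from peptide titrations without and with inhibitor.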

[4] = target: T1, Scp1; experiment: Differential scanning fluorimetry, thermal stability of Scp1; assay type: binding; details: 20 µM protein, 100 µM rabeprazole; 57.8 °C in absence of compound
[5] = test system: Scp1 F106E mutant; experiment: pNPP assay, Scp1 F106E mutant; assay type: biochemical, human
How it was run: (§1)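 Point mutants of human Scp1 (residues 77–256; E. coli BL21(DE3), Ni-NTA purified), 50 ng each. Each was preincubated with inhibitor 10 min at RT in pH 5.5 Tris-acetate buffer with 10 mM MgCl2, 0.02% Triton X-100, 1% DMSO. pNPP near Km was added and hydrolysis ran 10–15 min at 37 °C. Reactions were quenched with 0.25 N NaOH and read at 410 nm. IC50 was fitted from concentration–response curves (0–100 µM inhibitor).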

[6] = target: T2, Scp1 V127A mutant (Homo sapiens, UniProt Q9GZU7, V127A); experiment: pNPP assay, Scp1 V127A mutant; assay type: biochemical
T2 sequence (Q9GZU7 77-256 V127A): T1 sequence (Q9GZU7 77-256) with V51A
How it was run: as §1

[7] = target: T3, Scp1 K157A mutant (Homo sapiens, UniProt Q9GZU7, K157A); experiment: pNPP assay, Scp1 K157A mutant; assay type: biochemical
T3 sequence (Q9GZU7 77-256 K157A): T1 sequence (Q9GZU7 77-256) with K81A
How it was run: as §1

[8] = target: T4, Scp1 L155A mutant (Homo sapiens, UniProt Q9GZU7, L155A); experiment: pNPP assay, Scp1 L155A mutant; assay type: biochemical
T4 sequence (Q9GZU7 77-256 L155A): T1 sequence (Q9GZU7 77-256) with L79A
How it was run: as §1

[9] = test system: Scp1 Tyr158 to Ala mutant; experiment: pNPP assay, Scp1 Tyr158 to Ala mutant; assay type: biochemical, human
How it was run: as §1

[10] = target: T5, S. pombe Fcp1 (Schizosaccharomyces pombe, UniProt Q9P376); experiment: pNPP assay, concentration-response on Fcp1; assay type: biochemical; details: up to 0.1 mM rabeprazole, substrate comparable to Km
T5 sequence (Q9P376 148-641): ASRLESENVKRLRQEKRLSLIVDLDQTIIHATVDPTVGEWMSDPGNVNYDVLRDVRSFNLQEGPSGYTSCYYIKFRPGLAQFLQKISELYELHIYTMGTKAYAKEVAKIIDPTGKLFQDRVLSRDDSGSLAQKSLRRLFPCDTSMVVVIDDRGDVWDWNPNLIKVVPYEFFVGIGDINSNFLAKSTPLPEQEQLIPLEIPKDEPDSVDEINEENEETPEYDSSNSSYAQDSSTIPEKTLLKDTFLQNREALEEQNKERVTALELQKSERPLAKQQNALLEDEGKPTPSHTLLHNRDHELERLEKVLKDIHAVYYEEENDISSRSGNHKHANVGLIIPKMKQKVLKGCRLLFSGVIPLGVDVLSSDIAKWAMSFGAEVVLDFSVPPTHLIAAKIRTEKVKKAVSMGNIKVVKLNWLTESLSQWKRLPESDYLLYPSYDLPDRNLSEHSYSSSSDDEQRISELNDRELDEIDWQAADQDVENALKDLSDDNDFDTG

[11] = target: T6, human Dullard (Homo sapiens, UniProt O95476); experiment: pNPP assay, concentration-response on Dullard; assay type: biochemical; details: up to 0.1 mM rabeprazole, substrate comparable to Km
T6 sequence (O95476 46-244): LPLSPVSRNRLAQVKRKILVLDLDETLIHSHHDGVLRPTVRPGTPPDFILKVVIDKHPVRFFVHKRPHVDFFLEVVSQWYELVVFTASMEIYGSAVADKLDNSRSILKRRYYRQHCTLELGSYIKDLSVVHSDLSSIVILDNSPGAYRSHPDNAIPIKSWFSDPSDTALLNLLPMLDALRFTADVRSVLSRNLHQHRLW

[12] = target: T7, bacteriophage λ Ser/Thr phosphoprotein phosphatase (λPPase) (Escherichia phage lambda, UniProt P03772); experiment: Inhibition of λPPase; assay type: biochemical; details: up to 1 mM concentration (data not shown)
T7 sequence (P03772 1-221): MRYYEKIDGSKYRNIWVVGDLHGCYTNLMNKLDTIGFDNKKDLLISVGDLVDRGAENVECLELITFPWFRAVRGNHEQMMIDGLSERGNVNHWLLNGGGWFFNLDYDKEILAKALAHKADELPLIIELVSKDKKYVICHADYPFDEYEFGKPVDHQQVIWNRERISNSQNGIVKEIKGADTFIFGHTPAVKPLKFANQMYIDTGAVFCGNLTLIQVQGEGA

inhibition of Scp1 [1]: no inhibition
Compound: COCCCOc1cc[n+]([O-])c(C[S+]([O-])c2nc3ccccc3[nH]2)c1C (stereo not drawn) [Rabeprazole N-oxide]

inhibition of Scp1 [1]: did not show any inhibition
Compound: COCCCOc1ccnc(CS(=O)(=O)c2nc3ccccc3[nH]2)c1C [Rabeprazole sulfone]

Compound: Cc1c(OCC(F)(F)F)ccnc1C[S+]([O-])c1nc2ccccc2[nH]1 (stereo not drawn) [lansoprazole]
inhibition of Scp1 [1]: no inhibition; also recorded: does not inhibit

Compound: COCCCOc1ccnc(C[S+]([O-])c2nc3ccccc3[nH]2)c1C (stereo not drawn) [rabeprazole]
IC50 [2]: 4 ± 0.7 µM | mechanism of inhibition ([2]; against pNPP): mixed inhibitor | Ki′ ([2]; pNPP as the substrate, steady-state kinetics): 10 ± 2 µM | IC50 [3]: 9 ± 3 µM | Ki [3]: 5 ± 1 µM | mechanism of inhibition ([3]; CTD-derived phosphorylated peptide as the substrate): competitive inhibitor | melting temperature of Scp1 in the presence of the compound [4]: 59.1 °C | increase of IC50 versus wildtype Scp1 [5]: at least 10 fold | change of IC50 versus wildtype Scp1 [6]: moderately increased IC50 | change of IC50 versus wildtype Scp1 [7]: moderately increased IC50 | change of IC50 versus wildtype Scp1 [8]: moderately increased IC50 | loss of inhibition versus wildtype Scp1 [9]: at least 10 fold | inhibition of Fcp1 [10]: no inhibition | inhibition of Dullard [11]: no inhibition | inhibition of λPPase [12]: no inhibition
